# In ChEMBL document CHEMBL1144149, “DNA polymerase beta inhibitors from Tetracera boiviniana” (J Nat Prod, 1999):
# Key:
# [1] = target: DNA polymerase beta (Rattus norvegicus) (UniProt P06766); details: 10 ug/mL
# P388D1 = assay: Potentiation of 75 nM bleomycin induced cytotoxicity in mouse P388D1 cells at 10 uM assessed as cell viability after 6 hrs by trypan blue exclusion assay; assay type: functional
# Summary of the method: (§1)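 P-388D1 suspension cells were grown in DMEM (4500 mg glucose/L) with 10% donor horse serum and antibiotics at 37 °C in 5% CO2. Cells at ca. 5 × 10^5 cells/mL were stabilized for 1 h, then exposed to compound alone or together with 75 nM bleomycin (blenoxane) for 6 h. Final DMSO was 0.25%. Viability was read by trypan blue exclusion as % of control.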
# [2] = Cytotoxicity against mouse P388D1 cells at 10 uM after 6 hrs by trypan blue exclusion assay; assay type: functional
# Summary of the method: as §1
# [3] = target: DNA polymerase beta (Rattus norvegicus) (UniProt P06766); details: 50 ug/mL
structure (smiles),measurement,setting,value
C=C(C)[C@@H]1CC[C@]2(C(=O)O)CC[C@]3(C)[C@H](CC[C@@H]4[C@@]5(C)CC[C@H](O)C(C)(C)[C@@H]5CC[C@]43C)[C@@H]12 [BETULINIC ACID],inhibition,[1],63%
same,Activity,P388D1,70%
same,Activity,[2],99%
same,inhibition,[3],96%
